# Bioassay records from PubChem BioAssay.
# In the library only some 3.4% were active in any assay of this set; here they are far more common.
# zfTRPN1 agonist: zebrafish TRPN1 (NompC) channel agonism. HEK293 zebrafish TRPN1-YFP, Fluo-8 calcium fluorescence; 100% = response to 87 µM carbachol. activation, % at 3 µM. actives 0.18% (n = 220,000);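 active = activation above its plate's cutoff, the mean activation of test wells on that plate plus 3 SD, cut at about 19% in these data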;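 note: 0% = DMSO alone and 100% = 87 µM carbachol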
#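 Material: zebrafish TRPN1-YFP in HEK293 cells; Doses: single test compound dose, 3 µM nominal, 0.3% DMSO; Timing: dye loading 1 h at 37 °C, then 30 min room temperature; Technique: intracellular calcium fluorescence with Fluo-8; Benchmarks: high carbachol 87 µM, low DMSO alone.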
# TAAR1 agonist: human TAAR1 agonism. CHO RD-HGA16 TAAR1, Fluo-8 calcium fluorescence; vehicle wells 0%, saturating PEA agonist 100%. activation, % at 3 µM. actives 0.99% (n = 360,000). AID 624467;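 active = activation above the mean activation of all test compounds in the run plus 3 SD, cut at about 38% in these data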
#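 Test system: RD-HGA16 (CHO) cells co-expressing Gα16 and hTAAR1; dosing: one-point dosing at 3 µM (nominal); timing: 17-24 h seeding, 75 min 37 °C dye, 30 min RT; signal: kinetic Fluo-8 calcium fluorescence; read-out basis: % activation relative to PEA EC100 response; controls: DMSO and PEA EC100; replicates: n 1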
# LANA-H2A inh: blocks KSHV LANA binding to histone H2A/H2B; Q9QR71; cell-free LANA-H2A/H2B peptide, fluorescence polarization; inhibition, % (test concentration not listed); actives 0.6% (n = 320,000); AID 2629; in the data active = inhibition mostly above about 10%, no sharp cut-off; inactive = mostly below about 6.7%
# GPR7 antag: human neuropeptides B/W receptor 1 antagonism | P48145 | GPR7-expressing cells, fluorescence antagonist assay | inhibition, % at 4.4 µM | actives 1.1% (n = 290,000); in the data active = inhibition above about 16%, passing the limit was not always enough;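 note: cells stimulated with the agonist NPW; 0% = agonist with vehicle and 100% = vehicle without agonist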
# TAAR1 antag: human TAAR1 antagonism. inhibition, % at 3 µM. CHO RD-HGA16 TAAR1, Fluo-8 calcium fluorescence, antagonist. AID 624466. Q96RJ0. actives 1.5% (n = 360,000);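 active = inhibition above a per-plate cutoff, the mean inhibition of test compounds on that plate plus 3 SD, cut at about 49% in these data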;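 note: 0% = DMSO plus EC80 beta-PEA response and 100% = DMSO alone without agonist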
#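 Test system: CHO RD-HGA16 cells bearing hTAAR1 | Reagent: β-PEA, EC80 | Compound dosing: 3 µM, single point | Schedule: Dye loading 75 min at 37 °C, then 30 min room temperature | Signal: Calcium fluorescence with Fluo-8 | Evaluation: Percent inhibition of PEA-evoked calcium signal, max/basal emission ratio | Control set: DMSO-only wells and EC80 β-PEA-stimulated wells | Repeats: Singlicate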
# TRPML3 agonist: agonists of human TRPML3 channel | actives 0.29% (n = 220,000) | HEK293 TRPML3-YFP, Fluo-8 calcium fluorescence; 100% = the carbachol control signal | AID 1448 | Q8TDD5 | activation, % at 3 µM;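 active = activation above its plate's cutoff, the mean activation of the plate's test wells plus 3 SD, cut at about 12% in these data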;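 note: 0% = DMSO only wells and 100% = carbachol wells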
# Target sequence (Q8TDD5 whole entry, looked up): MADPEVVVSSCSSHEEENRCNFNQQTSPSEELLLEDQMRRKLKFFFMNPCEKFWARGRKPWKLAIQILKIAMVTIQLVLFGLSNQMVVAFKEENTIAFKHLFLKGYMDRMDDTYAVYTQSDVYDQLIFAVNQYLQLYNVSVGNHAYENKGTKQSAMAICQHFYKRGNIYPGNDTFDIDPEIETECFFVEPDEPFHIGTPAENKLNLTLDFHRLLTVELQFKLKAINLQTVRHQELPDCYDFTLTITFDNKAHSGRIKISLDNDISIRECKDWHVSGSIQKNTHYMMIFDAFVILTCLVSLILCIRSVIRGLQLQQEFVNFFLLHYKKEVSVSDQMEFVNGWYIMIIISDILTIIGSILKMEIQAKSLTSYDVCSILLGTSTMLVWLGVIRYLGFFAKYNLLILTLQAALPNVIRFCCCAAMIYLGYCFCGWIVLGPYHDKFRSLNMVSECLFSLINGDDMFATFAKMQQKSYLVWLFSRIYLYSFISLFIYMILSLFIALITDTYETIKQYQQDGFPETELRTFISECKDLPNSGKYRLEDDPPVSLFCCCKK
#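 Test system: TRPML3-YFP stable HEK293 cells. Doses: single point at 3 µM. Incubation: dye loading 1 h 37 °C then 30 min ambient, 125 s read. Signal: Fluo-8 calcium dye fluorescence, ex 470-495, em 515-575 nm. Measure: percent activation from peak-to-basal fluorescence ratio, scaled between DMSO and carbachol.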
# * hit, by the source's call; · = no result shown; ! = a repeat was not active.
SMILES,zfTRPN1 agonist,TAAR1 agonist,LANA-H2A inh,GPR7 antag,TAAR1 antag,TRPML3 agonist
Clc1ccc2nc(-c3cccc(SC4CCCCC4)c3)c(NCc3ccccc3)n2c1,·,1.2,-0.7,·,28.6,·
CCCc1cc(=O)oc2cc(OCC(=O)N3CCN(C(=O)C4COc5ccccc5O4)CC3)ccc12 (stereo not given),·,7.1,1.0,-7.8,49.1*,·
N#CC1=C(N)OC2=C(C(=O)CCC2)C12CCC1(CC2)OCCO1,0.7,0.1,-2.1,-0.1,0.7,0.6
O=C(NC1CCCCCC1)c1ccc(-n2cnnc2)cc1,·,0.6,4.4,-12.2,-11.6,·
CN(/N=C/c1cc([N+](=O)[O-])ccc1O)c1ccccc1,0.9,7.3,0.5,5.7,17.3,0.7
COc1ccc(-c2ccc3c(c2)S(=O)(=O)c2cccc(C(=O)NC[C@@H]4CCCO4)c2C3=O)cc1OC,·,21.2,-0.7,·,57.4*,·
CN(C(=O)CSc1nc2ccccc2o1)C1CCCCC1,·,-0.3,·,·,-1.9,·
Cc1cccc(NC(=O)C2C3C=CC4(O3)C2C(=O)N(CCCN2CCCC2)C4C(=O)NC2CCCC(C)C2C)c1 (stereo not given),·,-4.6,1.5,0.9,13.4,·
Cc1cc2c(c(=O)o1)[C@@]1(C(=O)N(C)c3ccccc31)C1=C(CCC1=O)O2,·,2.2,·,·,-17.4,·
COc1cc(C(=O)NNC(=S)NC(=O)c2ccc3c(c2)OCO3)cc(OC)c1OC,0.2,43.6*,0.0,4.7,-29.7,0.1
O=C(Nc1ccc(F)cc1F)c1cc(-c2ccco2)on1,1.3,9.0,-1.6,1.2,16.4,0.9
COC(=O)c1cc2c(c3c4cc(F)ccc4n(S(=O)(=O)c4ccc(C)cc4)c13)C(=O)N(Cc1ccccc1)C2,·,-0.7,·,·,-34.5,·
O=C(c1cc2c(s1)-c1ccccc1S(=O)(=O)C2)N1CCN(Cc2ccccc2)CC1,11.8,12.5,-5.4,8.5,51.0*,3.4
Cc1cccc2nc(-c3ccccc3)c(-c3ccc(CN4CCC5(CC4)CNc4ccccc45)cc3)nc12,·,-2.2,·,·,-28.7,·
COc1cc(NC(=O)COc2ccccc2)c(OC)cc1NC(C)=O,1.0,0.3,14.3*,-14.4,16.8,0.2
CC1(C)O[C@@H]2C[C@H]3[C@@H]4CCC5=CC(=O)C=C[C@]5(C)[C@@]4(F)[C@@H](O)C[C@]3(C)[C@]2(C(=O)CO)O1,-0.2,2.1,3.1,-19.3,-21.6,0.5
Cc1nc2scc(-c3ccc(C(C)(C)C)cc3)c2c(=O)n1N,0.2,9.8,-2.6,-6.3,51.0*,0.6
O=C(NCCNC(=O)c1cc(OCC(F)(F)F)ccc1OCC(F)(F)F)Nc1cccc(C(F)(F)F)c1,0.8,23.2,1.3,20.8*,2.2,1.0
CCCCC(=O)NC(N1CCCCC1)C(Cl)(Cl)Cl (stereo not given),-0.1,10.0,-1.5,6.3,-2.2,0.3
Nc1nn(-c2ccccc2)c(N)c1N=Nc1ccc2c(c1)OCO2,-0.7,0.1,1.1,23.6*,8.5,-0.4
COc1ccc(CCNC(=O)C2CC2)cc1OC,-0.1,9.4,-7.5,-13.6,-20.6,0.2
COc1ccc(C)cc1NS(=O)(=O)c1ccc2c(c1)N(C)CCO2,·,1.3,1.8,-2.2,5.4,·
O=C(Nc1ccc(OC(F)(F)F)cc1)Nc1cccc([N+](=O)[O-])c1,12.8,11.2,2.0,42.6*,53.2*,4.1
Cc1ccc(-c2c(C(=O)N(C)Cc3ccccc3)oc(=O)c3ccccc23)cc1,-1.5,1.5,·,19.5*,29.2,0.1
CCc1ccc([C@@H]2CC=C(C(=O)O)[C@H](c3ccc(Cl)cc3)N2S(=O)(=O)c2ccc(C)cc2)cc1,·,8.9,0.0,·,51.5*,·
SMILES,zfTRPN1 agonist,TAAR1 agonist,LANA-H2A inh,GPR7 antag,TAAR1 antag,TRPML3 agonist
O=C(Cn1c(=O)oc2ccccc21)NCC1COc2ccccc2O1 (stereo not given),·,0.6,-2.7,14.1,10.4,·
COc1ccc(Cl)cc1NC(=O)c1ocnc1C,0.4,4.0,17.7*,2.3,9.4,-0.8
Cc1cc(N2CCCC2)nc(SCC(=O)c2ccccc2)n1,0.7,13.9,-0.5,-2.9,3.8,0.4
CN(CC(=O)Nc1ccc(Cl)c(C(F)(F)F)c1)C(=O)C1CC(=O)N(CCc2ccccc2)C1 (stereo not given),·,15.3,·,·,50.5*,·
COc1ccc(/C(C)=N/NC(=O)CNC(=O)c2cccnc2)c(OC)c1,·,-0.3,1.5,-4.6,-22.3,·
O=C(COC(=O)c1ccc2c(c1[N+](=O)[O-])C(=O)c1ccccc1C2=O)NC1CC1,1.8,3.4,-8.6,-15.6,12.6,1.4
COc1cccc(C(C)NC(=O)Nc2ccccc2Cl)c1 (stereo not given),-2.8,5.7,14.6*,-15.5,-0.6,-0.6
COc1cc(OC)cc(C(=O)NC(C(=O)Nc2ccc3c(c2)OCO3)C(C)C)c1 (stereo not given),·,15.0,10.7*,·,-20.2,·
O=C(Nc1cccc(S(=O)(=O)NCc2ccco2)c1)c1cc(-c2ccc(F)cc2)nc2ccccc12,2.3,11.1,-2.3,-2.3,57.1*,1.0
COc1ccc(OC)c(S(=O)(=O)CC(=O)c2cc3ccccc3oc2=O)c1,·,6.0,·,·,3.6,·
CCCCNC(=S)Nc1ccc([N+](=O)[O-])cc1,21.5*,5.2,1.5,23.1*,2.3,10.7
COC(=O)[C@]12C[C@H](CC(=O)NCc3cccc4ccccc34)C(=O)N(Cc3ccccc3)C1=C[C@H](C(C)C)O[C@@H]2C1CC1,·,7.0,·,·,-51.0,·
Cc1ccc([N+](=O)[O-])cc1NC(=O)c1ccccc1,1.2,-0.9,-0.2,-0.7,6.0,0.8
O=C(Nc1ccc(Cl)cc1)NC1CCCC1Cc1ccco1 (stereo not given),3.6,·,16.9*,7.7,·,1.4
CS(=O)(=O)c1nc(-c2ccco2)cc(C(F)(F)F)n1,0.5,·,1.7,14.9*,·,0.7
Cc1c(CCO)c(=O)[nH]n1S(=O)(=O)c1ccccc1,1.1,8.3,0.4,-1.3,6.2,0.9
Cc1ccccc1S(=O)(=O)Cc1ccc(C(=O)N2CC(C)CC(C)C2)o1 (stereo not given),0.5,42.3*,-3.4,-7.0,-14.9,0.9
COc1ccc(N2CCN(CCC(=O)c3ccc4ccccc4c3)CC2)cc1,·,13.4,0.3,-8.8,-6.4,·
CN(CC1COc2ccccc2O1)C(=O)c1cc(COc2c(F)cccc2F)on1 (stereo not given),·,2.5,3.6,0.1,9.3,·
Cc1cc(NCc2ccccc2)nc2ccccc12,3.9,89.0*,7.7,5.7,79.4*,3.1
CCOC(=O)Cc1csc2nc(-c3ccccc3)cn12,·,3.1,·,·,-21.2,·
CCCCN1C(=O)c2ccc(C(=O)Nc3cccc(C)c3C)cc2C1=O,-1.0,9.3,3.9,-2.1,-8.2,0.3
CSc1nc(NCc2ccco2)c2ccccc2n1,-0.8,16.3,0.8,-7.9,13.8,0.7
O=S(=O)(NCc1ccc(Cl)c(Cl)c1)c1cc(Cl)ccc1N1CC[C@@H](O)C1,·,3.9,·,·,21.9,·
